Reference: ChEMBL document CHEMBL3797182, “In vitro evaluation of imidazo[4,5-c]quinolin-2-ones as gametocytocidal antimalarial agents” (Bioorg Med Chem Lett, 2016)

Tests used:
[1] = tested on: Plasmodium falciparum; assay: Antimalarial activity against chloroquine-sensitive asexual blood stage of Plasmodium falciparum 3D7 infected in RBC after 72 hrs by SYBR Green assay; type: functional, organism-based; conditions: 3D7, 72 h
Procedure, shortened: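 Asexual blood-stage P. falciparum 3D7 (chloroquine-sensitive) parasites. 1536-well format, 11-point dose-response, duplicate tests. Torin 2 served as positive control and DMSO as negative control.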

[2] = tested on: HepG2; assay: Cytotoxicity against human HepG2 cells assessed as cell viability after 24 hrs; type: cell-based; conditions: HepG2, 24 h
Procedure, shortened: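 HepG2 cell viability as general cytotoxicity. 1536-well, 11-point dose-response in duplicate, top concentration 46 μM. Torin 2 positive control, DMSO negative control.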

[3] = tested on: Plasmodium falciparum; assay: Selectivity ratio of IC50 for chloroquine-sensitive late gametocytic stage (III to V) of Plasmodium falciparum 3D7 to IC50 for chloroquine-sensitive asexual blood stage of Plasmodium falciparum 3D7; type: functional
[4] = tested on: Plasmodium falciparum; assay: Gametocytocidal activity against chloroquine-sensitive late gametocytic stage (III to V) of Plasmodium falciparum 3D7 after 72 hrs by Alamar Blue assay; type: functional, organism-based; conditions: 3D7, 72 h
Procedure, shortened: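 Late-stage (III–V) P. falciparum 3D7 gametocytes. AlamarBlue redox indicator reads cytosolic metabolic activity as a measure of gametocyte viability. 1536-well format, 11-point dose-response, duplicates. Torin 2 positive control, DMSO negative control.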

Structure (SMILES)	IC50 [1] [µM]	IC50 [2] [µM]	Ratio IC50 [3]	IC50 [4] [µM]
CS(=O)(=O)c1ccc(-c2ccc3ncc4[nH]c(=O)n(-c5cccc(C(F)(F)F)c5)c4c3c2)cc1	1.16	> 45	1	1.11
Cc1ccc(-c2ccc3ncc4[nH]c(=O)n(-c5cccc(C(F)(F)F)c5)c4c3c2)cc1	5.19	> 45	1	7.05
NS(=O)(=O)c1ccc(-c2ccc3ncc4[nH]c(=O)n(-c5cccc(C(F)(F)F)c5)c4c3c2)cc1	0.948	> 45	1	2.33
Cn1c(=O)n(C2CCCCC2)c2c3cc(-c4ccc(N)nc4)ccc3ncc21	0.832	3.84		1.88
N#Cc1cccc(-c2ccc3ncc4[nH]c(=O)n(-c5cccc(C(F)(F)F)c5)c4c3c2)c1	0.874	> 45	1	2.79
COc1ccc(-n2c(=O)n(C)c3cnc4ccc(-c5ccc(N)nc5)cc4c32)cc1	0.047	2.34		0.148
N#Cc1ccc(-c2ccc3ncc4[nH]c(=O)n(-c5cccc(C(F)(F)F)c5)c4c3c2)cc1	2.58	> 45	1	6.33
O=c1[nH]c2cnc3ccc(-c4cnc5ccccc5c4)cc3c2n1-c1cccc(C(F)(F)F)c1	15.4	> 45		2.35
Nc1ncc(-c2ccc3ncc4[nH]c(=O)n(-c5cccc(C(F)(F)F)c5)c4c3c2)cn1	0.213	2.54		0.45
Nc1ccc(-c2ccc3ncc4[nH]c(=O)n(C5CCCCC5)c4c3c2)cn1	1.35	6.5		2.87
O=c1[nH]c2cnc3ccc(-c4ccc5[nH]cnc5c4)cc3c2n1-c1cccc(C(F)(F)F)c1	0.214	3.24		0.347
Cn1c(=O)n(C2CC2)c2c3cc(-c4ccc(N)nc4)ccc3ncc21	1.16	11.4		0.865
Nc1ccc(-c2ccc3ncc4[nH]c(=O)n(-c5cccc(C(F)(F)F)c5)c4c3c2)cc1	0.283	7.23	11.6	3.27
Cn1c(=O)n(-c2ccc(C#N)cc2)c2c3cc(-c4ccc(N)nc4)ccc3ncc21	0.098	> 45		0.118
O=c1[nH]c2cnc3ccc(-c4ccc(F)cc4)cc3c2n1-c1cccc(C(F)(F)F)c1	1.57	> 45	1	1.83
Nc1ccc(-c2ccc3ncc4[nH]c(=O)n(-c5cccc(C(F)(F)F)c5)c4c3c2)cn1	0.091	3.11		0.097
N#Cc1ccc(-n2c(=O)[nH]c3cnc4ccc(-c5ccc(N)nc5)cc4c32)cc1	0.386	> 45		0.482
CC(=O)Nc1ccc(-c2ccc3ncc4[nH]c(=O)n(-c5cccc(C(F)(F)F)c5)c4c3c2)cn1	0.081	> 45		0.186
Nc1ccc(-c2ccc3ncc4[nH]c(=O)n(-c5ccc(C(F)(F)F)cc5)c4c3c2)cn1	0.53	> 45		0.576
O=c1[nH]c2cnc3ccccc3c2n1-c1cccc(C(F)(F)F)c1	5.03	> 45		7.46

Further lines, with some results ahead:

IC50 [1] [µM]	Structure (SMILES)	IC50 [2] [µM]	Ratio IC50 [3]	IC50 [4] [µM]
1.75	Cn1c(=O)n(-c2cccc(C(F)(F)F)c2)c2c3cc(-c4ccc(Cl)cc4)ccc3ncc21	> 45	1	1.86
3.93	CCn1c(=O)n(-c2cccc(C(F)(F)F)c2)c2c3cc(-c4ccc(Cl)cc4)ccc3ncc21	> 45	1	10.4
0.007	Cn1c(=O)n(-c2cccc(C(F)(F)F)c2)c2c3cc(-c4ccc(N)nc4)ccc3ncc21	2.6	4	0.028
0.114	Cn1c(=O)n(-c2cccc(C(F)(F)F)c2)c2c3cc(-c4ccc(O)cc4)ccc3ncc21	2.33	1	0.229
0.095	Cn1c(=O)n(-c2cccc(C(F)(F)F)c2)c2c3cc(-c4cccnc4)ccc3ncc21	10.3		0.236
3.18	Cn1c(=O)n(-c2cccc(C(F)(F)F)c2)c2c3cc(-c4ccc(F)cc4)ccc3ncc21	> 45	1	5.59
0.313	O=c1[nH]c2cnc3ccc(-c4ccncc4)cc3c2n1-c1cccc(C(F)(F)F)c1	1.5		1.14
0.733	Cc1ccc(-c2ccc3ncc4c(c3c2)n(-c2cccc(C(F)(F)F)c2)c(=O)n4C)cc1	> 45	1	0.524
7.33	Cn1c(=O)n(-c2cccc(C(F)(F)F)c2)c2c3cc(-c4ccc(C#N)cc4)ccc3ncc21	> 45	1	11
5.78	Cn1c(=O)n(-c2cccc(C(F)(F)F)c2)c2c3cc(-c4cnc5ccccc5c4)ccc3ncc21	31.6		5.27
4.04	O=c1[nH]c2cnc3ccc(-c4ccccc4)cc3c2n1-c1cccc(C(F)(F)F)c1	> 45	4.6	18.4
0.104	Cn1c(=O)n(-c2ccc(C(F)(F)F)cc2)c2c3cc(-c4ccc(N)nc4)ccc3ncc21	> 45		0.237
0.183	CCn1c(=O)n(-c2cccc(C(F)(F)F)c2)c2c3cc(-c4ccc(N)nc4)ccc3ncc21	3.68		0.205
2.82	O=c1[nH]c2cnc3ccc(-c4cccnc4)cc3c2n1-c1cccc(C(F)(F)F)c1	2.25		11.4
0.025	CC(=O)Nc1ccc(-c2ccc3ncc4c(c3c2)n(-c2cccc(C(F)(F)F)c2)c(=O)n4C)cn1	3.98		0.042
0.065	Cn1c(=O)n(-c2cccc(C(F)(F)F)c2)c2c3cc(-c4ccc5[nH]cnc5c4)ccc3ncc21	2.63		0.157
0.18	Cc1ccc(-c2ccc3ncc4[nH]c(=O)n(-c5cccc(C(F)(F)F)c5)c4c3c2)cn1	> 45		0.32
0.021	Cc1ccc(-c2ccc3ncc4c(c3c2)n(-c2cccc(C(F)(F)F)c2)c(=O)n4C)cn1	14.5		0.081
0.017	Cn1c(=O)n(-c2cccc(C(F)(F)F)c2)c2c3cc(-c4cnc(N)nc4)ccc3ncc21	1.33		0.052
0.088	COc1cccc(-n2c(=O)n(C)c3cnc4ccc(-c5ccc(N)nc5)cc4c32)c1	2.53		0.126
0.093	Cn1c(=O)n(-c2cccc(C(F)(F)F)c2)c2c3cc(-c4ccncc4)ccc3ncc21	1.73		0.359
0.069	Cn1c(=O)n(-c2ccccc2)c2c3cc(-c4ccc(N)nc4)ccc3ncc21	6.54		0.219
0.412	O=c1[nH]c2cnc3ccc(-c4ccc(O)nc4)cc3c2n1-c1cccc(C(F)(F)F)c1	> 45		4.63
17	Cn1c(=O)n(-c2cccc(C(F)(F)F)c2)c2c3ccccc3ncc21	> 45		3.64
0.158	Cn1c(=O)n(-c2cccc(C(F)(F)F)c2)c2c3cc(-c4ccc(O)nc4)ccc3ncc21	23.5		0.294
